# High-throughput results: PubChem BioAssay, several laboratories
# Ecoli WT expand – growth inhibitors of E. coli BW25113 wild type. OD600 absorbance. growth inhibition, % at 100 µM. actives 0.15% (n = 98,000). AID 710;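 active = growth inhibition above about 50% at one test dose, limit read from the data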;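 also: growth measured after 20 h incubation at 37 °C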
# tolC growth inh – blocks growth of E. coli BW25113 tolC mutant. OD615. growth inhibition, % at 10 µM (by protocol). actives 2.2% (n = 65,000);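 active = growth inhibition at or above a cutoff equal to the mean over every tested compound plus 3 SD, cut at about 60% in these data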;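 also: growth measured after 20 h incubation at 37 °C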
#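 Test system: E. coli BW25113 ΔtolC::kan bacteria | Medium: Kanamycin-containing LB broth (50 µg/mL) | Dosing: One dose of 10 µM final | Times: 20 h incubation with compound, 37 °C | Detection: Optical density read at 615 nm | Read-out basis: Percent growth inhibition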
# H69AR growth 86K – growth inhibitors of human H69AR lung tumor cells; actives 6% (n = 85,000); viability, % at 10 µM; H69AR lung tumor viability, ATP luminescence, 72 h; hits give low values;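 active = viability at or below 40%; inactive = viability above 40%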;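 also: multidrug resistant small cell line overexpressing MRP-1 efflux transporter; 100% = mean luminescence of untreated control wells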
# Lung fibro prol – blocks proliferation of human lung fibroblasts | viability, % at 10 µM | AID 719 | LL 47 human lung fibroblast viability, ATP luminescence; hits give low values | actives 1.1% (n = 85,000);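 active = viability at or below 50% in the single dose screen; inactive = viability above 50%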;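 also: compound exposure lasted 72 h before the ATP readout; 100% = median luminescence of untreated cell-only wells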
#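 test system = LL 47 human lung fibroblasts | amount = 1,150 fibroblasts seeded per well | medium = 15% FBS in IMEM | times = overnight cell rest, 72 h compound treatment at 37 °C | measured by = CellTiter-Glo luminescence measuring cellular ATP | read-out = viability percentage against median untreated-cell control | benchmarks = cell-only wells, no compound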
# HUVEC prolif 384 – blocks proliferation of human endothelial cells. HUVEC proliferation, CellTiter-Glo luminescence, 72 h; hits give low values. viability, % at 10 µM (by protocol). actives 1.1% (n = 86,000). AID 648;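 active = viability at or below 30%; inactive = viability above 30%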;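 also: 100% = median luminescence of DMSO-only cell control wells on each plate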
# Jurkat viability – cytotoxic compounds reducing Jurkat cell viability; Jurkat E6.1 viability, ATP luminescence, 48 h; inhibition, % at 4 µM; actives 1.2% (n = 56,000); AID 463;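 active = inhibition above the mean inhibition of all tested compounds plus 3 SD, cut at about 28% in these data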
# Active calls of the source: *; / = no result shown. This is a sample that favours compounds with a hit; in the whole collection about 6.4% have one here.
SMILES,Ecoli WT expand,tolC growth inh,H69AR growth 86K,Lung fibro prol,HUVEC prolif 384,Jurkat viability
CCOC(=O)N1CCN(c2ncnc3c2oc2nc(C(C)C)c4c(c23)CCC4)CC1,-5.0,36.2,47.6,98.4,23.6*,9.7
Cc1ccc(S(=O)(=O)NC2CCOC(C)(C)C2)cc1 (stereo not drawn),7.0,17.9,71.5,102.8,89.2,5.9
CCOC(CNC(=O)c1cccn2c(=O)c3cc(Cl)ccc3nc12)OCC,-13.0,/,38.4*,96.9,73.8,/
CCc1ccc2[nH]c3nc(SCc4nnc(-c5ccc(C)cc5)o4)nnc3c2c1,/,/,9.4*,44.4*,35.8,/
COc1ccc(C2C(C(=O)NCc3cccnc3)c3ccccc3C(=O)N2C)cc1OC (stereo not drawn),5.0,-14.4,98.5,102.0,94.0,/
Fc1ccc(-n2c(Cc3ccccc3)nnc2SCc2nc(-c3cccs3)no2)cc1,-20.0,69.6*,59.1,101.9,103.2,4.6
O=C(c1ccc(C#CC2(O)CCCCC2)cc1)N1CCN(Cc2ccccc2)CC1,1.0,/,94.9,99.2,99.1,/
O=C(c1c(F)c(F)c(F)c(F)c1F)N1CCN(c2cccc(C(F)(F)F)c2)CC1,-14.0,49.4,28.9*,67.1,35.9,-12.7
CCn1c(Cc2ccc(OC)cc2)nnc1SCC(=O)Nc1cccc(C(=O)OC)c1,1.0,5.5,94.7,48.0*,96.6,-3.0
CCOC(=O)CSC1=C(C#N)C(c2ccccc2OCC)C(C#N)C(=O)N1 (stereo not drawn),3.0,26.6,27.3*,93.4,69.6,10.0
c1ccc(CC2CCN(Cc3nc(-c4ccccc4)no3)CC2)cc1,2.0,69.9*,94.4,95.8,111.7,-3.1
CC(C)COC(=O)C1C(=O)CC(C)(O)C(C(=O)OCC(C)C)C1c1cccnc1 (stereo not drawn),-1.0,0.3,29.4*,98.3,94.3,-2.8
COc1ccccc1C1C2C(=O)N(c3ccccc3)C(=O)C2ON1c1ccccc1 (stereo not drawn),-2.0,-14.6,87.9,103.2,90.5,11.8
Cc1ccc(S(=O)(=O)N2CCC(C(=O)Nc3nnc(C45CC6CC(CC(C6)C4)C5)s3)CC2)cc1,-8.0,/,/,/,/,/
c1ccc(Nc2cc(-c3ccccc3)nc3ncnn23)cc1,-4.0,3.7,68.8,95.5,102.8,5.0
O=c1c2ccccc2sn1-c1ccccc1,100.0*,/,/,/,/,/
N#Cc1ccccc1OCC(=O)Nc1c(C(=O)C2CC2)oc2ccccc12,-6.0,-9.0,7.6*,83.9,59.3,-6.8
Cn1ncc2c(Nc3ccc(-c4ccccc4)cc3)ncnc21,-14.0,8.1,/,/,/,34.9*
COc1ccc(-c2nnc(SCC(=O)NCc3cccs3)n2CC(C)C)cc1,-4.0,/,101.2,104.2,104.6,/
CCN(CC)CCNC(=O)c1c(C)oc2cc(Br)c(OC)cc12,4.0,2.1,86.3,91.3,83.0,/
CCCCCC(=O)N(O)C1CC(=O)N(c2ccccc2)C1=O (stereo not drawn),9.0,-8.8,35.0*,101.0,96.7,-1.1
CCOc1cc(/C=N/N=C(/N)c2nonc2N)cc(Br)c1OCc1ccc(Cl)cc1,-14.0,/,18.2*,28.6*,22.2*,/
COc1ccc(Nc2oc(-c3ccc(Cl)cc3)nc2C#N)cc1,0.0,/,24.6*,39.4*,43.0,/
CCOc1cc2[nH]c(=O)n(Cc3ccc(C(=O)NCCOC)cc3)c(=O)c2cc1OCC,-2.0,-2.2,90.3,99.0,96.4,-0.6
C=CCn1c(N)c(C(=O)NCc2ccco2)sc1=S,6.0,-11.2,77.9,108.5,97.2,0.2
SMILES,Ecoli WT expand,tolC growth inh,H69AR growth 86K,Lung fibro prol,HUVEC prolif 384,Jurkat viability
Cc1ccc(S(=O)(=O)N/N=C/c2c(C)nn(-c3ccccc3)c2C)cc1,-4.0,/,/,/,/,/
Cc1cccn2c(=O)c3cc(C(=O)N4c5ccccc5CC4C)n(C)c3nc12 (stereo not drawn),-4.0,-9.7,41.8,83.1,77.4,-4.5
Cn1c(C(=O)NCCCN2CCOCC2)cc2c(=O)n(C)c3ccccc3c21,0.0,10.2,106.2,93.3,87.5,-4.3
CCCCN(CCCNC(=O)c1ccc2nc(N3CCOCC3)sc2c1)Cc1ccccc1,0.0,/,48.6,93.3,69.7,/
CCNc1ccc(C(=O)OCC)cc1NC(=O)c1cccc(N(C)C)c1,0.0,22.6,22.1*,50.6,50.5,/
CCOc1ccc(N=CC2=C(O)CC(C)(C)CC2=O)cc1,1.0,-1.8,39.8*,93.2,75.7,-1.0
COc1ccc(S(=O)(=O)N2CCc3ccccc32)cc1C(=O)OCc1nnc(-c2ccccc2)o1,-2.0,-4.3,86.8,105.0,84.6,6.0
CCOc1ccc(NS(=O)(=O)c2ccc(NC(=O)C3CCCO3)cc2)cc1 (stereo not drawn),9.0,/,102.8,95.9,108.5,/
c1ccc(/N=C2\N=C(Nc3ccccn3)c3ccccc32)nc1,/,-6.0,1.0*,53.5,2.4*,49.9*
Cc1cccc(NC(=O)c2cc(NC(=O)C3CCCCC3C(=O)O)ccc2N2CCCCC2)c1 (stereo not drawn),-1.0,76.5*,59.0,103.5,76.0,-3.3
COc1ccc(CNC(=O)C(c2ccncc2)N(C(=O)Cc2cccs2)c2ccc(C)cc2)cc1 (stereo not drawn),-4.0,/,/,/,/,/
CCOc1ccc2nc(NCCCO)[nH]c2c1,/,/,89.2,94.0,89.7,/
CCOC(=O)c1c(N)sc(-c2ccccc2)c1C,/,/,105.0,100.0,71.3,/
O=C(CC1(O)C(=O)N(Cc2cccc3ccccc23)c2ccccc21)c1cccnc1 (stereo not drawn),4.0,/,19.7*,53.1,39.6,/
Cn1c(=O)c2c(-c3ccccc3)n(C3CCCCC3)cc2n(C)c1=O,2.0,-8.2,37.3*,86.2,105.3,-6.0
CCSc1nnc(NC(=O)c2cc(C)nc3ccccc23)s1,-3.0,/,69.0,85.5,83.3,/
O=C(Nc1ccc2snnc2c1)Nc1cccc2ccccc12,-3.0,/,9.3*,92.3,60.2,/
O=C(c1cc(-c2cccs2)nc2ccccc12)N1CCN(S(=O)(=O)c2ccccc2)CC1,-7.0,/,94.4,102.7,78.4,/
Cc1nc2c(-c3ccc(F)cc3)c(C)nn2c(C)c1CCC(=O)N1CCN(c2ccc(F)cc2)CC1,-6.0,/,71.1,93.1,91.8,/
Cc1noc(NS(=O)(=O)c2ccc(NC(=O)Nc3ccc(Cl)c(Cl)c3)cc2)c1C,13.0,100.0*,90.1,94.2,66.6,-6.3
O=[n+]1cc(-c2cccc3ccccc23)n([O-])c2c1CCC2,1.0,/,96.6,113.2,96.4,/
CCN1CCN(c2ncnc3c2oc2nc(C(C)C)c4c(c23)CCC4)CC1,/,/,63.9,98.4,88.2,8.6
O=C(NC1CCCCCC1)c1ccc(S(=O)(=O)NCc2ccco2)cc1,4.0,/,/,/,/,/
CC(C)CCN1CN(S(=O)(=O)c2cccs2)c2nc3ccccc3nc21,-5.0,/,37.0*,93.9,80.1,/
Cc1ccc(C)c(N2CCN(C(=O)c3cc4sccc4n3C)CC2)c1,-6.0,76.3*,93.8,/,90.5,-1.2
COc1cccc(C2/C(=C(/O)c3ccc(C)cc3)C(=O)C(=O)N2Cc2ccco2)c1 (stereo not drawn),/,76.8*,95.9,100.4,77.7,/
CC(C)OC(=O)CSc1nnc(-c2ccc(Cl)cc2Cl)o1,-10.0,11.1,93.5,102.3,101.1,13.7
